From ChEMBL document CHEMBL4346761, “Microwave-Assisted Organic Synthesis, structure-activity relationship, kinetics and molecular docking studies of non-cytotoxic benzamide derivatives as selective butyrylcholinesterase inhibitors” (Bioorg Med Chem, 2019)
Active and inactive are the calls of the source. No cut-off for these calls is given here.

Columns and labels:
[1] = biological target: Cholinesterase (Equus caballus) (UniProt P81908); assay: Inhibition of equine serum BChE using […] chloride as substrate preincubated for 15 mins followed by substrate addition and measured after 15 mins under dark condition by Ellman's method relative to control; set-up: concentration or dose not given beside the values
Chain of Cholinesterase (Equus caballus) (P81908 whole entry): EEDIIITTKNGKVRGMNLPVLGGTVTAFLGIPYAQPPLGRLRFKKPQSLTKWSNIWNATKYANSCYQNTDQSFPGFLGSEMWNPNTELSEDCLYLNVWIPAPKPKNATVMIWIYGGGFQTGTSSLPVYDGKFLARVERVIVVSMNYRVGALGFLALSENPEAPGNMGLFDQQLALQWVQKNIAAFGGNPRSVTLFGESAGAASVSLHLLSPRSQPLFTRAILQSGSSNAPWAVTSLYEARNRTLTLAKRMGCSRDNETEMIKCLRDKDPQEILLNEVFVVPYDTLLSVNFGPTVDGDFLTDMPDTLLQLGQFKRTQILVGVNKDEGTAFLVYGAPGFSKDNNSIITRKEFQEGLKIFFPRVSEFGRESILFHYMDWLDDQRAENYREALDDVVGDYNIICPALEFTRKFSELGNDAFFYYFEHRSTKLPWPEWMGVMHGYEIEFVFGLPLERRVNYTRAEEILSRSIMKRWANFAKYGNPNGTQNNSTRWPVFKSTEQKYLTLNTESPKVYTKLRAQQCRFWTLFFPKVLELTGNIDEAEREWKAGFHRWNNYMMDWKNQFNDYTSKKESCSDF
Procedure, shortened: (§1)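 Modified Ellman assay. Equine serum BChE (51.732 mU) was preincubated 15 min at 25 °C with test compound (dissolved in methanol) in 100 mM sodium phosphate buffer, pH 8.0. Butyrylthiocholine chloride (0.5 mM) was added for 15 min in the dark, then DTNB (0.5 mM) was added. Absorbance was read at 412 nm and mean IC50 values were derived.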

NIH3T3 [2] = assay: Cytotoxicity against mouse 3T3 cells at 1 to 30 uM measured after 48 hrs by MTT assay relative to control; assay type: cell-based; settings: nih3t3, 48 h
Procedure, shortened: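 MTT colorimetric read-out. Cells seeded at 3x10^5 in 100 µL medium and left 24 h to attach. Medium then replaced with fresh medium plus test compound (1 to 30 µM). Incubated 48 h at 37 °C, 5% CO2, 90% humidity. MTT added, 4 h incubation. Formazan dissolved in DMSO, absorbance read at 540 nm. IC50 values calculated.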

Cholinesterase [3] = biological target: T1, Cholinesterase (Equus caballus, UniProt P81908); assay: (§2) Inhibition of equine serum BChE using […] chloride as substrate preincubated for 15 mins followed by substrate addition and measured after 15 mins under dark condition by Ellman's method; procedure, shortened: as §1
T1 sequence (P81908 whole entry): as above

Cholinesterase [4] = biological target: T1, Cholinesterase; assay: Uncompetitive inhibition of equine serum BChE using varying levels of […] chloride as substrate by Lineweaver-Burk plot analysis
[5] = biological target: Acetylcholinesterase (Electrophorus electricus) (UniProt O42275); assay: Inhibition of electric eel AChE using acetylthiocholine iodide as substrate preincubated for 15 mins followed by substrate addition and measured after 15 mins under dark condition by Ellman's method
Chain of Acetylcholinesterase (Electrophorus electricus) (O42275 24-633 limits assumed): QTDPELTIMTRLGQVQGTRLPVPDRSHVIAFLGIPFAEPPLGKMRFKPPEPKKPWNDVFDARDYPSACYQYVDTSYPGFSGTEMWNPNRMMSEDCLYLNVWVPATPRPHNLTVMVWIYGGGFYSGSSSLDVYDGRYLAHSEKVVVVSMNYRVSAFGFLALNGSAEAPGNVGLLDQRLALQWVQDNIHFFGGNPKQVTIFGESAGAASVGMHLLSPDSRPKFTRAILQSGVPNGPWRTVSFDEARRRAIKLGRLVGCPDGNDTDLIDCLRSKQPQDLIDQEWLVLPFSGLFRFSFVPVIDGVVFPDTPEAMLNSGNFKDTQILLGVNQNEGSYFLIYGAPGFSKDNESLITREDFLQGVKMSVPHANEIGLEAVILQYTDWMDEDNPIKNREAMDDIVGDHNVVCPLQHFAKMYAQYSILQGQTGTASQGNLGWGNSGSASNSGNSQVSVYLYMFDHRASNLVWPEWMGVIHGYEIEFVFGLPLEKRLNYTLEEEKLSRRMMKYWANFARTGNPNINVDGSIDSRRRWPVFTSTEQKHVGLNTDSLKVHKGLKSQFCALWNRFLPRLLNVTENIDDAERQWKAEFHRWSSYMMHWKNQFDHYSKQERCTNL
Procedure, shortened: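 Modified Ellman assay. Electric eel AChE (0.002 mU) was preincubated 15 min at 25 °C with test compound (dissolved in methanol) in 100 mM sodium phosphate buffer, pH 8.0. Acetylthiocholine iodide (0.5 mM) and DTNB were added. After 15 min in the dark, absorbance was read at 412 nm.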

NIH3T3 [6] = assay: Cytotoxicity against mouse 3T3 cells measured after 48 hrs by MTT assay; assay type: cell-based; settings: NIH3T3, 48 h
Procedure, shortened: (§3)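 Cells seeded at 3x10^5 per well in medium and allowed to attach. After 24 h the medium was replaced with fresh medium plus test compound (1 to 30 µM). Plates were held 48 h at 37 °C, 5% CO2, 90% humidity. MTT was added for 4 h, formazan dissolved in DMSO, and absorbance read at 540 nm. IC50 values were calculated.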

NIH3T3 [7] = assay: Cytotoxicity against mouse 3T3 cells measured after 48 hrs by MTT assay relative to control; assay type: cell-based; settings: nih3t3, 48 h; procedure, shortened: as §3
Cholinesterase [8] = biological target: T1, Cholinesterase; assay: Mixed inhibition of equine serum BChE using varying levels of […] chloride as substrate by Lineweaver-Burk plot analysis
Procedure, shortened: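 Kinetics for BChE in the Ellman format with varied substrate. Inhibition mode was assigned from Lineweaver-Burk plots, secondary replots (slope vs inhibitor concentration) and Dixon plots. Apparent Km and Vmax were determined.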

[9] = biological target: Cholinesterase (Equus caballus) (UniProt P81908); assay: Potency index, ratio of donepezil IC50 to test compound IC50 for equine serum BChE
[10] = biological target: Cholinesterase (Equus caballus) (UniProt P81908); assay: as §2; procedure, shortened: as §1

O=C(Nc1c(Cl)cccc1Cl)c1ccc(F)cc1F
inhibition [1]: 80.7%
Activity (NIH3T3 [2]): 34%
IC50 (Cholinesterase [3]): 18.7 µM
Ki (Cholinesterase [4]): 27.6 µM
inhibition [5]: inactive

C[C@@H]1C[C@@H]([C@H](O)CC2CC(=O)NC(=O)C2)C(=O)[C@@H](C)C1 [CYCLOHEXIMIDE]
IC50 (NIH3T3 [6]): 0.8 µM
Activity (NIH3T3 [7]): 95%

O=C(Nc1c(Cl)cccc1Cl)c1ccc(F)cc1
Ki (Cholinesterase [8]): 9.9 µM
inhibition [1]: 86.5%
Activity (NIH3T3 [2]): 29%
IC50 (Cholinesterase [3]): 16.1 µM
inhibition [5]: inactive

COc1ccc(C(=O)Nc2c(Cl)cccc2Cl)cc1
Ki (Cholinesterase [8]): 18 µM
inhibition [1]: 90.7%
Activity (NIH3T3 [2]): 32%
IC50 (Cholinesterase [3]): 11.3 µM
inhibition [5]: inactive

O=C(Nc1c(Cl)cccc1Cl)c1ccccc1
Ki (Cholinesterase [8]): 4.4 µM
inhibition [1]: 100%
Ratio IC50 [9]: 10
Activity (NIH3T3 [2]): 33%
IC50 (Cholinesterase [3]): 1.3 µM
inhibition [5]: inactive

COc1cccc(C(=O)Nc2c(Cl)cccc2Cl)c1
Ki (Cholinesterase [8]): 13 µM
inhibition [1]: 95.2%
Activity (NIH3T3 [2]): 14.8%
IC50 (Cholinesterase [3]): 5.5 µM
inhibition [5]: inactive

O=C(Nc1c(Cl)cccc1Cl)c1cccc([N+](=O)[O-])c1
Activity (NIH3T3 [2]): 41%
inhibition [10]: inactive
inhibition [5]: inactive

CCOc1ccccc1C(=O)Nc1c(Cl)cccc1Cl
inhibition [1]: 112%
Activity (NIH3T3 [2]): 15%
IC50 (Cholinesterase [3]): 6 µM
inhibition [5]: inactive

O=C(Nc1c(Cl)cccc1Cl)c1ccccc1Br
inhibition [1]: 88%
Activity (NIH3T3 [2]): 41%
IC50 (Cholinesterase [3]): 1.1 µM
Ki (Cholinesterase [4]): 2.4 µM
inhibition [5]: inactive

COc1cc(C(=O)Nc2c(Cl)cccc2Cl)cc(OC)c1OC
inhibition [1]: 69.2%
Activity (NIH3T3 [2]): 48%
IC50 (Cholinesterase [3]): 20.8 µM
Ki (Cholinesterase [4]): 23.5 µM
inhibition [5]: inactive

Cc1ccc(C(=O)Nc2c(Cl)cccc2Cl)cc1[N+](=O)[O-]
inhibition [1]: 69.1%
Activity (NIH3T3 [2]): 40%
IC50 (Cholinesterase [3]): 165 µM
inhibition [5]: inactive

O=C(Nc1c(Cl)cccc1Cl)c1c(F)cccc1F
inhibition [1]: 70.6%
Activity (NIH3T3 [2]): 34%
IC50 (Cholinesterase [3]): 12.6 µM
Ki (Cholinesterase [4]): 5.6 µM
inhibition [5]: inactive

O=C(Nc1c(Cl)cccc1Cl)c1ccc(Br)cc1
Ki (Cholinesterase [8]): 2.6 µM
inhibition [1]: 84%
Activity (NIH3T3 [2]): 49%
IC50 (Cholinesterase [3]): 0.8 µM
inhibition [5]: inactive
